According to ChEMBL document CHEMBL6092223, “Covalent Inhibitors of KEAP1 with Exquisite Selectivity” (J Med Chem, 2024):
Activity calls are given as the source filed them. No cut-off for these calls is given here.

Columns and labels:
[1] = target: T1, RNA-binding protein 12B (Homo sapiens) (UniProt Q8IXT5); assay: Binding affinity to RBM12B at C204 residue in human MDA-MB-231 cells at 1 uM incubated for 3 hrs in presence of IAA by proteome-wide scale isoTOP ABPP method; format: cell-based
T1 sequence (whole entry): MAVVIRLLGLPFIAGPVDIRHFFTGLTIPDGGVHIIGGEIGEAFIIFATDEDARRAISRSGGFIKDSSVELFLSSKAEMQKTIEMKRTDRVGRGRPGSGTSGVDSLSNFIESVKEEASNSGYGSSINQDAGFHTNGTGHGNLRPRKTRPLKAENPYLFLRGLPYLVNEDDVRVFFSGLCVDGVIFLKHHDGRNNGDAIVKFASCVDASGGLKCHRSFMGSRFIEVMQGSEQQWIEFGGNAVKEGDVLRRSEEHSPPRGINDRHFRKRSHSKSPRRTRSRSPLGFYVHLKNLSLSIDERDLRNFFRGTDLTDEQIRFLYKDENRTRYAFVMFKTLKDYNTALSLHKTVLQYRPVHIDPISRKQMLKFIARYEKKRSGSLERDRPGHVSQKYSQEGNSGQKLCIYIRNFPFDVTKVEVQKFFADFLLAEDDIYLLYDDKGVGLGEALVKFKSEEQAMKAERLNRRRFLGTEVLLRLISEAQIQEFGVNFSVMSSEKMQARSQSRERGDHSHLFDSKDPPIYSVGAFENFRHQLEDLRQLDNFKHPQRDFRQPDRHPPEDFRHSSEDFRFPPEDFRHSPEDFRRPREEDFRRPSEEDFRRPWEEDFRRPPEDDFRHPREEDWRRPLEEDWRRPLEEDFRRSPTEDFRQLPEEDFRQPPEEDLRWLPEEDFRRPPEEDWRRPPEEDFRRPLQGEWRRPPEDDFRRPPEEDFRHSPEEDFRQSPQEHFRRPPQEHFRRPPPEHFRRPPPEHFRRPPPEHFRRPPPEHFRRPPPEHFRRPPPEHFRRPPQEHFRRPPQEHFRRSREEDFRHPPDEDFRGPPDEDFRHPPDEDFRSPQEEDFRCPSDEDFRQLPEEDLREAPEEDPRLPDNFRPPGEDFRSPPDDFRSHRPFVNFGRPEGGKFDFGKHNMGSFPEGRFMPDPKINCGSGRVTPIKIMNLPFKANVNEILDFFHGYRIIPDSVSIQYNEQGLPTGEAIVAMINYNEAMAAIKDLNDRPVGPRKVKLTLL
Summary of the method: (§1)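 Live MDA-MB-231 cells treated 3 h with compound at 1 μM, or with DMSO vehicle. 100 μM iodoacetamide-alkyne then added as a clickable cysteine-reactive probe. Cysteine competition read by isoTOP ABPP; competed peptides called at ratio R > 4.5.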

[2] = target: T2, Keap1/Nrf2 (Homo sapiens, UniProt Q14145); assay: Inhibition of human Keap1/PL-tagged human Nrf2 protein-protein interaction in human PathHunter U2OS Keap1-NRF2 Nuclear Translocation cells assessed as increase in Nrf2 translocation incubated for 3 hrs by luminescence based analysis; format: cell-based
[3] = target: T2, Keap1/Nrf2; assay: Inhibition of Keap1/Nrf2 protein-protein interaction in human HepG2 cells transfected with beta-lactamase under the control of ARE incubated for 16 hrs by ARE-reporter based FRET assay; format: cell-based
[4] = In vivo activation of Nrf2 in male db/db mouse assessed as increase in NQO1 mRNA expression in kidney at 100 mg/kg, po administered via gavage and measured after 6 hrs relative to control; format: functional
Summary of the method: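 Fed male db/db mice (8–10 weeks) dosed 100 mg/kg by oral gavage in 1% HEC. Kidney Nqo1 mRNA measured at 6 h or 24 h and expressed as % change versus vehicle-treated mice.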

[5] = target: Kelch-like ECH-associated protein 1 (Homo sapiens) (UniProt Q14145); assay: Binding affinity to human Keap1 BTB domain (48 to 213 residues) extracted from Escherichia coli BL21(DE3)-R3-pRARE2 cells assessed as adduct formation at 100 uM by LC-MS analysis
[6] = target: T3, Kelch-like protein 26 (Homo sapiens) (UniProt Q53HC5); assay: Binding affinity to human KLHL26 BTB domain (34 to 161 residues) extracted from Escherichia coli BL21(DE3)-R3-pRARE2 cells assessed as adduct formation at 100 uM by LC-MS analysis
T3 sequence (whole entry): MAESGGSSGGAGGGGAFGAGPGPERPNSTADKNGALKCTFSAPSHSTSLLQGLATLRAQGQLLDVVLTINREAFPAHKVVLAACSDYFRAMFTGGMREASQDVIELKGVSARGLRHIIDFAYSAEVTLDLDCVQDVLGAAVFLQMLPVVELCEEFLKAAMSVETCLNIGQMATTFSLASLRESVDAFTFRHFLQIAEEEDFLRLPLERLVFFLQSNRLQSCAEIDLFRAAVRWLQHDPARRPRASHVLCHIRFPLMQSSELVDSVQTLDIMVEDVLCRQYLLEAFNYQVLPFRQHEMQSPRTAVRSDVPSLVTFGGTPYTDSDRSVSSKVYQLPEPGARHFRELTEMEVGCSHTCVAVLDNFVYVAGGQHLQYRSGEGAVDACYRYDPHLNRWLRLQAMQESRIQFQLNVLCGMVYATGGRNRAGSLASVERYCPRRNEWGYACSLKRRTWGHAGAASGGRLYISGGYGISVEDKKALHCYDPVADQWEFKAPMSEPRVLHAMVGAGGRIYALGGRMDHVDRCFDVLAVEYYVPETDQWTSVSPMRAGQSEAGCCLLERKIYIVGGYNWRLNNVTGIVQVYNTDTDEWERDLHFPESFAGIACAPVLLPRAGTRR

[7] = target: T4, Perilipin-3 (Homo sapiens) (UniProt O60664); assay: Binding affinity to PLIN3 at C39 residue in human MDA-MB-231 cells at 1 uM incubated for 3 hrs in presence of IAA by proteome-wide scale isoTOP ABPP method; format: cell-based; summary of the method: as §1
T4 sequence (whole entry): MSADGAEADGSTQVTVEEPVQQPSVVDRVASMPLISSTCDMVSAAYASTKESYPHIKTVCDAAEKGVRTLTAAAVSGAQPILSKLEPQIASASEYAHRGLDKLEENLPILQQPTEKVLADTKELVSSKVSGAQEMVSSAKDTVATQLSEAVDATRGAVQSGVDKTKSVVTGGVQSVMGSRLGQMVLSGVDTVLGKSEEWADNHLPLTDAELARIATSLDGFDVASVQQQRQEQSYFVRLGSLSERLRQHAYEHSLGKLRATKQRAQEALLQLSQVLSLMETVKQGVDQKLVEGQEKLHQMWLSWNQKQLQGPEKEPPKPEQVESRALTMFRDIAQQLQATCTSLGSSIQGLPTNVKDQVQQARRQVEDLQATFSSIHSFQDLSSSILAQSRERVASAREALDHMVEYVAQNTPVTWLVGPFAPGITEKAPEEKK

[8] = target: T4, Perilipin-3 (Homo sapiens); assay: Binding affinity to PLIN3 at C60 residue in human MDA-MB-231 cells at 1 uM incubated for 3 hrs in presence of IAA by proteome-wide scale isoTOP ABPP method; format: cell-based; summary of the method: as §1
[9] = in vitro; format: ADME, Microsome; conditions: human, pooled liver microsomes, time < 55 min, read-out: CLH
[10] = in vitro; format: ADME, Microsome; conditions: mouse, pooled liver microsomes, time < 55 min, read-out: CLH
[11] = Apparent permeability across apical to basolateral side in human Caco-2 cells at 10 uM incubated for 120 mins by LC-MS/MS analysis
[12] = Efflux ratio of apparent permeability across basolateral to apical over apical to basolateral side in human Caco-2 cells at 10 uM incubated for 120 mins by LC-MS/MS analysis; conditions: caco-2, 2 h
[13] = in vitro; format: ADME, Microsome; conditions: rat, pooled liver microsomes, time < 55 min, read-out: CLH
[14] = In vivo activation of Nrf2 in male db/db mouse assessed as increase in NQO1 mRNA expression in kidney at 100 mg/kg, po administered via gavage and measured after 24 hrs relative to control; format: functional
[15] = Cmax in male db/db mouse at 100 mg/kg, po administered via gavage and measured after 30 mins; format: ADME, organism-based; conditions: in vivo, 0.5 h
Summary of the method: (§2)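 Male db/db mice (8–10 weeks), fed, single oral gavage of 100 mg/kg; vehicle 1% hydroxyethyl cellulose, except one compound given in Phosal 50PG/ethanol/PEG400.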

[16] = AUC in male db/db mouse at 100 mg/kg, po administered via gavage and measured after 24 hrs; format: ADME, organism-based; conditions: in vivo; summary of the method: as §2
[17] = Genotoxicity in human TK6 cells assessed as clastogenicity at 10 uM measured after 4 to 24 hrs by DNA damage response assay; format: toxicity, cell-based; conditions: tk6, 10 µM, time 4-24 hrs
[18] = Genotoxicity in […] assessed as clastogenicity at 10 uM measured after 4 to 24 hrs by DNA damage response assay; format: toxicity, cell-based; conditions: time 4-24 hrs
[19] = target: Kelch-like ECH-associated protein 1 (Homo sapiens) (UniProt Q14145); assay: Binding affinity to human Keap1 BTB domain (48 to 213 residues) extracted from Escherichia coli BL21(DE3)-R3-pRARE2 cells assessed as adduct formation by intact mass spectrometry
[20] = species: Homo sapiens; assay: Binding affinity to human Keap1 BTB domain C151A mutant (48 to 213 residues) extracted from Escherichia coli BL21(DE3)-R3-pRARE2 cells assessed as adduct formation by intact mass spectrometry
[21] = test system: Fibroblast; assay: Effect on ARE signal response in Nrf2 knockout mouse embryonic fibroblast cells; format: functional, cell-based
[22] = test system: Mus musculus; assay: Induction of NQO1 mRNA expression in C57BI6 mouse kidney at 100 mg/kg measured after 24 hrs; format: functional, organism-based
[23] = test system: Mus musculus; assay: Induction of NQO1 mRNA expression in Nrf2-/- mouse kidney at 100 mg/kg measured after 24 hrs; format: functional, organism-based
[24] = test system: Mus musculus; assay: Induction of NQO1 mRNA expression in C57BI6 mouse kidney at 10 mg/kg measured after 24 hrs; format: functional, organism-based
[25] = test system: Mus musculus; assay: Induction of NQO1 mRNA expression in Nrf2-/- mouse kidney at 10 mg/kg measured after 24 hrs; format: functional, organism-based

Chain of Kelch-like ECH-associated protein 1 (Homo sapiens) (Q14145 whole entry, the tested form may be a part): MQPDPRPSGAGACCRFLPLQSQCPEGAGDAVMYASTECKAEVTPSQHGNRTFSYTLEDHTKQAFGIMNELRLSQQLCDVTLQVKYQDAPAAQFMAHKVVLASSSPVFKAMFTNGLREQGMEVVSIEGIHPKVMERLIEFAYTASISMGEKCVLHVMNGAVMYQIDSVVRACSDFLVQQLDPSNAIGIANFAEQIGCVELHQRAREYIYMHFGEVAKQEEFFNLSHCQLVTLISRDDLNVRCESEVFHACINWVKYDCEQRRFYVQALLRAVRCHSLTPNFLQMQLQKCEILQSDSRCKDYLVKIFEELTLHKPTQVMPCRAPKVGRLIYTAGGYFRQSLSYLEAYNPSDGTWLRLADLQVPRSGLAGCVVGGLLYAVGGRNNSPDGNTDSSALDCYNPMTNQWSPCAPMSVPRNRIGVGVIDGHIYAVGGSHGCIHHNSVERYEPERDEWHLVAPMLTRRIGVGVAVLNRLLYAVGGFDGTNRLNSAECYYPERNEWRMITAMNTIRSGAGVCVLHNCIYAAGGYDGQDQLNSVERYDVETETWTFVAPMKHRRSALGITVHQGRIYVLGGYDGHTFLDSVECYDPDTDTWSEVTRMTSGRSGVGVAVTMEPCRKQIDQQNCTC
T2 sequence (Q16236 whole entry): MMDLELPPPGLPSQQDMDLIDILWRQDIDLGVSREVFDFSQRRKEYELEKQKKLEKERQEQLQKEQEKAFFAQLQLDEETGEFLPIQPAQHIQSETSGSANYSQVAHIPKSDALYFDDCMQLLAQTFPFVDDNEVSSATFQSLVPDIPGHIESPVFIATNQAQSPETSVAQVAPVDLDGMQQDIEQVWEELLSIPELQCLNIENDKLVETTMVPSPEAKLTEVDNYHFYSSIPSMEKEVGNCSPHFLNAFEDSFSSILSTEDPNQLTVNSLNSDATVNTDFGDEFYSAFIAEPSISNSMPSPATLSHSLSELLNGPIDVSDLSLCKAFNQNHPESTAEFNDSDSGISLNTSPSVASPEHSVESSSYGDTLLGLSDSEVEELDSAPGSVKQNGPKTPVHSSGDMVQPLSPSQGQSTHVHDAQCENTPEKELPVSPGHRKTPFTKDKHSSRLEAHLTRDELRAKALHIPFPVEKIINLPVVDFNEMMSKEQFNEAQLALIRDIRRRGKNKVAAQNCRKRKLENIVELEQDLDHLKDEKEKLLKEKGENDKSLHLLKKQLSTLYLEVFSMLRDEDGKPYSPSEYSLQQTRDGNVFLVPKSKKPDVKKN
T2 sequence (Q14145 whole entry): as the sequence (Q14145 whole entry, the tested form may be a part) above

C=Cc1nc(S(=O)(=O)c2ccccc2Cl)c(N2CCN(C)C(=O)C2)s1
Activity [1]: Active

CCS(=O)(=O)c1nc(S(=O)(=O)c2ccccc2Cl)c(N2CC3(CC3)C2)s1
EC50 [2]: > 32000 nM
EC50 [3]: ≥ 13000 nM

CCS(=O)(=O)c1nc(S(=O)(=O)c2ccccc2Cl)c(N2CCN(C)C(=O)[C@H]2C)s1
Activity [4]: 344%
Activity [5]: Active
Activity [6]: inactive
Activity [1]: Active
Activity [7]: Active
Activity [8]: Active

CCS(=O)(=O)c1nc(S(=O)(=O)c2ccc(-c3cccn(C)c3=O)cc2)c(N2CCN(C)C(=O)C2)s1
EC50 [2]: 1490 nM
EC50 [3]: 516 nM
CLint scaled at 0.75 h, 0.1 µM [9]: 8.5 mL/min/kg
CLint scaled at 0.75 h, 0.1 µM [10]: 22 mL/min/kg
Papp A→B at 2 h, 10 µM [11]: 0.74 ×10⁻⁶ cm/s
Ratio [12]: 46

CCS(=O)(=O)c1nc(S(=O)(=O)c2ccccc2Cl)c(N2CCP(C)(=O)CC2)s1
EC50 [2]: 4210 nM
EC50 [3]: 946 nM
CLint scaled at 0.75 h, 0.1 µM [13]: 5.6 mL/min/kg
Papp A→B at 2 h, 10 µM [11]: 1.4 ×10⁻⁶ cm/s
Ratio [12]: 4.5

CCS(=O)(=O)c1nc(S(=O)(=O)c2ccccc2C#N)c(N2CCN(C)C(=O)[C@H]2C)s1
Activity [4]: 88%
Activity [14]: 214%
Activity [5]: Active
Activity [6]: inactive

CCS(=O)(=O)c1nc(S(=O)(=O)c2ccccc2C#N)c(N2CCN(C)C(=O)C2)s1
Activity [4]: 299%
Activity [14]: 209%

CCP1(=O)CCN(c2sc(S(=O)(=O)CC)nc2S(=O)(=O)c2cccc(Cl)c2Cl)CC1
EC50 [2]: 527 nM
EC50 [3]: 160 nM
CLint scaled at 0.75 h, 0.1 µM [9]: 2.6 mL/min/kg
CLint scaled at 0.75 h, 0.1 µM [10]: 52 mL/min/kg
CLint scaled at 0.75 h, 0.1 µM [13]: 62 mL/min/kg
Papp A→B at 2 h, 10 µM [11]: 3 ×10⁻⁶ cm/s
Ratio [12]: 8.7
Cmax [15]: 6.39 µM
AUC [16]: 8.5 µM·h
Activity [4]: 125%
Activity [14]: 116%
Activity [5]: Active
Activity [6]: inactive
Activity [17]: Non-toxic
Activity [18]: Non-toxic

CCS(=O)(=O)c1nc(S(=O)(=O)c2ccccc2Cl)c(N2CCN(C)C(=O)C2)s1
Activity [4]: 199%
Activity [14]: 379%
Activity [19]: Active
Activity [20]: inactive
Activity [21]: Not active; Compound Selectively Acts Through Keap1-Nrf2 Axis
Activity [22]: Active
Activity [23]: inactive

CC1(C)CC[C@]2(C(=O)O)CC[C@]3(C)[C@H](C(=O)C=C4[C@@]5(C)C=C(C#N)C(=O)C(C)(C)[C@@H]5CC[C@]43C)[C@@H]2C1
Activity [24]: Active
Activity [25]: inactive

Cc1ccc(S(=O)(=O)c2nc(S(=O)(=O)c3ccccc3)sc2N2CCN(C)CC2)cc1
EC50 [2]: 338 nM
EC50 [3]: 115 nM

CN1CCN(c2sc(S(=O)(=O)C3CC3)nc2S(=O)(=O)c2ccccc2Cl)CC1=O
Activity [4]: 149%
Activity [14]: 164%

Cc1ccc(S(=O)(=O)c2nc(S(=O)(=O)c3ccccc3)sc2N2CCOCC2)cc1
EC50 [2]: 270 nM
